Source: article PMC2852926 (The Journal of Biological Chemistry, 2010)
“Also recorded” adds a separate entry of the source. Like-named read-outs stand apart in the source and are kept apart here. Blank lines part the entries; values can stand above or below the compound they belong to.

Tests used:
[1] = tested on: OM-hydrolyzing activity in human liver cytosol; type: biochemical
[2] = tested on: OM-hydrolyzing activity in human intestinal cytosol; type: biochemical
human CMBL [3] = target: T1, human CMBL (Homo sapiens, UniProt Q96DG6); type: biochemical
T1 sequence (Q96DG6 1-245): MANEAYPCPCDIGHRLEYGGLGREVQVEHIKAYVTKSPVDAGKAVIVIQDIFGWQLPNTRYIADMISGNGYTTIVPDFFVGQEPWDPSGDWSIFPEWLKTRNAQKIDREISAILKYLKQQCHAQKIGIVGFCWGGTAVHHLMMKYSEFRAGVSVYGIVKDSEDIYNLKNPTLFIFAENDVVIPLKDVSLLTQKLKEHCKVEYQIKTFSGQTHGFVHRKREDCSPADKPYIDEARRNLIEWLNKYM

[4] = tested on: OM-hydrolyzing activity in human plasma; test: Effect of esterase inhibitors on OM-hydrolyzing activity in human plasma; type: biochemical; conditions: OM 250 μM, 5 min
Outline: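 Human plasma, diluted to 2.5 mg protein/ml, incubated 5 min with OM substrate (250 μM) plus one esterase inhibitor: BNPP, DFP, PCMB, eserine or PMSF at 1000 μM, or EDTA at 500 μM. Olmesartan formed was quantified by reversed-phase C18 HPLC with UV at 254 nm. Activity was expressed as formation rate. Means of duplicate determinations.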

human CMBL [5] = target: T1, human CMBL; test: Hydrolysis of medoxomil prodrugs by recombinant CMBL; type: in vitro ADME; conditions: CMBL-transfected mammalian cell lysate, pH 7.4, 37 °C
[6] = OM hydrolysis in human liver cytosol, kinetic analysis; type: in vitro ADME
Outline: (§1)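 Commercial human liver or intestinal subcellular fractions were incubated in 10 mM potassium phosphate (pH 7.4) at 37 °C with OM at 7.81–1000 μM. Protein was 0.05 mg/ml for liver and intestinal cytosols, 0.5 mg/ml for liver microsomes and 0.25 mg/ml for intestinal microsomes. Olmesartan was measured by C18 HPLC-UV at 254 nm, net of buffer-control hydrolysis. Km and Vmax came from nonlinear least-squares Michaelis–Menten fits of triplicates.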

[7] = OM hydrolysis in human intestinal cytosol, kinetic analysis; type: in vitro ADME
Outline: as §1

[8] = OM hydrolysis in human liver microsomes, kinetic analysis; type: in vitro ADME
Outline: as §1

[9] = OM hydrolysis in human intestinal microsomes, kinetic analysis; type: in vitro ADME
Outline: as §1

[10] = Prodrug in portal or circulating blood of rats; type: in vivo; conditions: data not shown
human plasma PON1 = conditions: cited from earlier work
plasma albumin = conditions: cited from earlier work
human CMBL [11] = target: T1, human CMBL; test: Hydrolysis of typical esterase substrates by recombinant CMBL; type: biochemical; conditions: substrate 1 mM, CMBL-transfected cell lysate 0.05 mg protein/ml
human CMBL [12] = target: T1, human CMBL; test: Ulifloxacin formation from prulifloxacin by recombinant CMBL; type: in vitro ADME; conditions: HEPES pH 7.4, 37 °C, CMBL-transfected mammalian cell lysate

Structure (SMILES): O=[N+]([O-])c1ccc(OP(=O)(O)Oc2ccc([N+](=O)[O-])cc2)cc1 [BNPP, Bis-p-nitrophenylphosphate]
Inhibition of OM-hydrolyzing activity [1]: partially inhibited | Inhibition of OM-hydrolyzing activity [2]: partially inhibited | Inhibition of OM-hydrolyzing activity (human CMBL [3]): ~50%

Inhibition of OM-hydrolyzing activity ([4]; inhibitor 500 μM): almost completely inhibited | Inhibition of OM-hydrolyzing activity (human CMBL [3]): no inhibition
Structure (SMILES): O=C(O)CN(CCN(CC(=O)O)CC(=O)O)CC(=O)O [EDTA]
Inhibition of OM-hydrolyzing activity [1]: not inhibited | Inhibition of OM-hydrolyzing activity [2]: not inhibited

Hydrolysis by recombinant CMBL (human CMBL [5]): readily hydrolyzed
Structure (SMILES): Cc1oc(=O)oc1COC(=O)C1=C([C@H]2CCCO2)S[C@@H]2[C@@H]([C@@H](C)O)C(=O)N12 [Faropenem medoxomil]

Hydrolysis by recombinant CMBL (human CMBL [5]): readily hydrolyzed
Structure (SMILES): Cc1oc(=O)oc1COC(=O)[C@@H]1N2C(=O)[C@@H](NC(=O)[C@H](N)c3ccccc3)[C@H]2SC1(C)C [Lenampicillin]

Km ([6]; human, liver cytosol, pH 7.4): 160 ± 19 µM | Km ([7]; human, intestinal cytosol, pH 7.4): 193 ± 24 µM | Km ([8]; human, liver microsomes, pH 7.4): 481 ± 23 µM | Km ([9]; human, intestinal microsomes, pH 7.4): 236 ± 10 µM | Prodrug detected in portal or circulating blood [10]: no prodrug was detected
Structure (SMILES): CCCc1nc(C(C)(C)O)c(C(=O)OCc2oc(=O)oc2C)n1Cc1ccc(-c2ccccc2-c2nnn[nH]2)cc1 [Olmesartan medoxomil]
Vmax ([6]; Liver cytosol, mean ± S.E.): 19.7 ± 0.8 nmol/min/mg protein | Vmax ([7]; Intestinal cytosol, mean ± S.E.): 45.1 ± 2.0 nmol/min/mg protein | Vmax ([8]; Liver microsomes, mean ± S.E.): 15.0 ± 0.3 nmol/min/mg protein | Vmax ([9]; Intestinal microsomes, mean ± S.E.): 6.76 ± 0.11 nmol/min/mg protein | Hydrolysis by PON1 (human plasma PON1; listed as OM): capable of hydrolyzing; also recorded: hydrolyze | Hydrolysis by plasma albumin (plasma albumin): capable of hydrolyzing

Structure (SMILES): O=C(O)c1cc[c]([Hg][Cl])cc1 [PCMB, p-chloromercuribenzoate]
Inhibition of OM-hydrolyzing activity [1]: strongly inhibited | Inhibition of OM-hydrolyzing activity [2]: strongly inhibited | Inhibition of OM-hydrolyzing activity ([4]; inhibitor 1000 μM): almost completely inhibited | Inhibition of OM-hydrolyzing activity (human CMBL [3]): almost completely inhibited

Structure (SMILES): O=S(=O)(F)Cc1ccccc1 [PMSF, Phenylmethylsulfonyl fluoride]
Inhibition of OM-hydrolyzing activity [1]: not inhibited | Inhibition of OM-hydrolyzing activity [2]: not inhibited | Inhibition of OM-hydrolyzing activity (human CMBL [3]): no inhibition

Structure (SMILES): CC(=O)SCC[N+](C)(C)C.[I-] [acetylthiocholine iodide]
Hydrolysis by recombinant CMBL (human CMBL [11]): does not hydrolyze

Structure (SMILES): CNC(=O)Oc1ccc2c(c1)[C@]1(C)CCN(C)[C@@H]1N2C [eserine]
Inhibition of OM-hydrolyzing activity [1]: not inhibited | Inhibition of OM-hydrolyzing activity [2]: not inhibited | Inhibition of OM-hydrolyzing activity (human CMBL [3]): no inhibition

Structure (SMILES): CC(=O)Oc1ccc([N+](=O)[O-])cc1 [p-nitrophenyl acetate]
Hydrolysis by recombinant CMBL (human CMBL [11]): does not hydrolyze

Structure (SMILES): CC(=O)Oc1ccccc1 [phenyl acetate]
Hydrolysis by recombinant CMBL (human CMBL [11]): does not hydrolyze

Structure (SMILES): Cc1oc(=O)oc1CN1CCN(c2cc3c(cc2F)c(=O)c(C(=O)O)c2n3C(C)S2)CC1 (centres unmarked) [prulifloxacin]
Enzymatic hydrolysis by recombinant human CMBL (human CMBL [12]): not enzymatically hydrolyzed; also recorded: not hydrolyzed at all | Hydrolysis by PON1 (human plasma PON1): hydrolyze
